The species named for one assay is Papio papio. In words: Inhibition of MAO-B in baboon liver mitochondrial fraction using MMTP substrate at 300 uM.
Assay [1] in a line: Antiapoptotic activity against serum deprivation-induced human SK-N-BE(2) cells assessed as viable cells at 10 uM after 36 hrs incubation by DePsipher agent relative to control. In kind it is functional. Put shortly: (§1)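 SK-N-BE(2) neuroblastoma cells grown in F12 with 10% FBS, Pen/Strep and fungizone at 37 °C. At 80% confluency they were serum-deprived for 24 h, then seeded at 1 x 10^6 cells per 2 mL serum-deprived medium containing compound in DMSO (1.25% v/v final). Cells were incubated 36 h, stained with DePsipher dye 20 min at 37 °C and run by flow cytometry (50 000 events; FL-1 green, FL-2 red). % viable = (Q1+Q2)/(Qtotal−Q3) x 100. Tests in triplicate.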

Assay [2] in a line: Antiapoptotic activity against serum deprivation-induced human SK-N-BE(2) cells assessed as improvement in cell health at 1 mM to 10 uM after 36 hrs incubation by DePsipher agent relative to 1.25% DMSO. In kind it is functional. Put shortly:
as §1

Assay [3] in a line: Antiapoptotic activity against serum deprivation-induced human SK-N-BE(2) cells assessed as apoptotic cells at 1 mM to 10 uM after 36 hrs incubation by DePsipher agent relative to 1.25% DMSO. In kind it is functional. Put shortly: as §1
The nature of assay [4]: Antiapoptotic activity against serum deprivation-induced human SK-N-BE(2) cells assessed as improvement in cell health at 1 mM to 10 uM after 36 hrs incubation by DePsipher agent relative to non-induced cells. In kind it is functional. An outline of the steps: as §1

Structures are written as SMILES. Activity calls are given as the source filed them. The rule behind the calls is not given here.

Experimental findings from ChEMBL document CHEMBL3259550, “Polycyclic propargylamine and acetylene derivatives as multifunctional neuroprotective agents” (Eur J Med Chem, 2014) are described below.

The compound `C#CCN` displayed an inhibition in the assay listed under Papio papio of 19.9%. In assay [1], the Activity is 79%.
On to `C#CCN(C)[C@H](C)Cc1ccccc1`, for which, in the assay listed under Papio papio, the inhibition is 93.3%. Also, in assay [1], the Activity amounted to 77%.
With `C#CCN(CC#C)C12CC3CC(CC(C3)C1)C2`, the Activity in assay [2] was 9%; in assay [1] it was 68%. In addition, the inhibition in the assay filed under Papio papio came to 14%.
The corresponding values for `C#CCN(Cc1ccccc1)C12CC3CC(CC(C3)C1)C2` are 9%, 70% and 20.1%.
Turning to `COCCOC(=O)C1=C(C)NC(C)=C(C(=O)OC(C)C)C1c1cccc([N+](=O)[O-])c1` (stereo not drawn), the result in assay [1] was inactive.
As to `c1ccc(CNC23OC4C5C6CC(C7C6C4C72)C53)cc1` (stereo not drawn), the Activity in assay [2] was found to be 9%; in assay [1], 67%. This compound also came in with an inhibition in the assay listed under Papio papio of 14.6%.
Take `C#CC12OC3(O)C4C5CC(C6C5C3(C)C61)C42` (racemic): the Activity in assay [2] is 9%; in assay [3] it was 0.5%; in assay [1] it was 100%. In the assay filed under Papio papio, the inhibition entry is “inactive”. For the same compound, the “improvement in cell health” value in assay [4] was “Active”.
As to `C#CCN1C2C3C4CC5C6C4C2C6(C)C1(O)C53` (racemic), the results for the Activity in assay [2] and in assay [1] were 9% and 67%, respectively. This compound also had an inhibition in the assay filed under Papio papio of 10.8%.
In the case of `C#CCN1C2C3C4CC5C6C4C2C6C1(O)C53` (racemic), the Activity in assay [2] came to 9%; in assay [1] it was 93%. Moreover, the inhibition in the assay filed under Papio papio was determined as 5.83%. Moreover, the “improvement in cell health” value in assay [4] is “Active”.
For `C#CCNC12OC3C4C5CC(C6C5C3(C)C61)C42` (racemic) the same measures were 9%, 97%, 11.7% and “Active”.
In the case of `C#CCNC12OC3C4C5CC(C6C5C3C61)C42` (racemic), the results for the Activity in assay [2] and in assay [1] were 9% and 88%, respectively. Further, the inhibition result in the assay listed under Papio papio is “inactive”.
For `OC1(C#Cc2ccccc2)C2C3CC4C5C3CC2C5C41` (racemic), the Activity worked out at 9% in assay [2], 2.8% in assay [3] and 98% in assay [1]. Also, the inhibition in the assay filed under Papio papio was determined as 73.3%. Moreover, the “improvement in cell health” value in assay [4] was “Active”.

By inhibition is commonly meant the drop in the measured response relative to a control, in per cent.
